Source: PubChem BioAssay (The Scripps Research Institute Molecular Screening Center)
The sample as a whole holds a higher share of hits than the screen did.
RORA inh – RORA (human) inhibition; CHO-K1 Gal4-RORA LBD luciferase reporter, luminescence; 65,000 tested, 0.43% active; inhibition, % at 10 µM; P35398;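 active = inhibition above the mean of all tested compounds plus 3 SD, cut at about 52% in these data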;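 note: 0% = RORA-transfected cells with DMSO and 100% = mock-transfected cells lacking RORA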
Target sequence (P35398 whole entry, looked up, the tested form may be a part): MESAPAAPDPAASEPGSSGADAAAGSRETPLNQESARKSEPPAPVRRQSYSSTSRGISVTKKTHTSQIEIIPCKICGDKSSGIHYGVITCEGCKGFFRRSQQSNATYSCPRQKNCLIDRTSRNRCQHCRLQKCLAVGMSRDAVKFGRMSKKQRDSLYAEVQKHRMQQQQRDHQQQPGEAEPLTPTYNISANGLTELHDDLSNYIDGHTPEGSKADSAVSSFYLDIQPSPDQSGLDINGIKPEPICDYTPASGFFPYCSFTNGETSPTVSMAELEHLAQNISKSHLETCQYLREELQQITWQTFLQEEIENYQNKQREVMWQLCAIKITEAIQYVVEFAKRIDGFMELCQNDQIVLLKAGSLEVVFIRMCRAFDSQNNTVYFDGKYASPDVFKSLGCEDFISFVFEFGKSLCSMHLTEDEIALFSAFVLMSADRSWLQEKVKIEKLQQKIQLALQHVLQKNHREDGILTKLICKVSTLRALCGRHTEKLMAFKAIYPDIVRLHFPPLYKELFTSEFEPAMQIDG
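Material: transiently transfected CHO-K1 cells, Gal4-DBD/human RORA-LBD fusion plus 5xGal4-luciferase reporter; doses: single concentration per compound, 10 µM final; incubation: 20 h at 37 °C; detection: luminescence from basal luciferase reporter expression; read-out: % inhibition of basal luciferase versus +RORA/-RORA DMSO controls; replication: tested once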
* hit, by the source's call.

SMILES	RORA inh
c1ccc(Cc2nc(-c3ccccn3)no2)cc1	-61
Cc1ccnc(N2CCN(c3c4c(c(C#N)c5nc6ccccc6n35)CCC4)CC2)c1	14
CC1=C(C(=O)OC(C)(C)C)C(c2ccco2)C(C#N)=C(N)O1 (stereo not drawn)	-2
O=C(Nc1nc(-c2ccccn2)cs1)c1ccc(Cl)s1	65*
CN1CCN(c2ncnc3c2cnn3-c2ccc(Cl)cc2)CC1	22
c1ccc(-c2cnnc(N3CCCCC3)n2)cc1	-58
COC(=O)c1ccc(CSc2nc3c(c(=O)n2-c2ccc(Br)cc2)SCC3)o1	-5
Cc1cc(C)cc(Nc2ccc(C(=O)O)cc2N)c1	71*
COc1ccc(CCNc2c(C)c(C)nc3ncnn23)cc1	78*
CCOC(=O)N1CCN(C(=O)CSc2nnc(Cc3ccccc3)o2)CC1	7
O=S(=O)(NCc1ccncc1)c1ccc(Br)s1	65*
Cc1cc2ccccc2c(=O)n1CC(=O)Nc1ccc2c(c1)OCO2	3
COc1ccc(C2(C(=O)NCC3CCCO3)CCOCC2)cc1 (stereo not drawn)	1
CC1CCN(c2nc3c(c(=O)n(C)c(=O)n3C)n2Cc2ccccc2)CC1	-14
COc1ccc(Oc2ccc(S(=O)(=O)N3CCCCC3)cc2S(=O)(=O)N2CCCCC2)cc1	9
COC(=O)c1c(-c2cccs2)csc1NC(=O)c1cccnc1	4
C/C(=C\C(=O)c1ccc(C)o1)Nc1ccc(C(=O)O)cc1C	-4
COc1ccccc1N1CCN(c2ncnc3c2oc2ccccc23)CC1	-56
Cc1csc(SCC(=O)c2cc(C)n(Cc3cccs3)c2C)n1	77*
CC1CCN(C(=O)CN2C(=O)C(C)(C)Oc3ccc(C(=O)NC4CCCC4)cc32)CC1	-10
Clc1cc(Cl)c(OCc2nc(-c3ccccn3)no2)cc1Cl	-52
CC(C)=CCC(C)(C)CNC(=O)NC1CCCCC1	-5
Cn1c(-c2ccc(Br)o2)nc2ccccc21	-73
Clc1cccc(-c2nc(-c3ccccn3)no2)c1	62*
COc1ccccc1-c1nn2c(C(F)(F)F)nnc2s1	0
SMILES	RORA inh
CC1(C)COCN1S(=O)(=O)c1ccc(C(=O)Nc2nnc(-c3ccc(Cl)s3)o2)cc1	53*
CCOC(=O)Cc1csc(NC(=O)CSc2nc3cccnc3n2CC)n1	-2
CSc1ccc(CNc2ccccn2)cc1	-61
O=C(CSc1nnc(COc2cccc3cccnc23)o1)N1CCc2ccccc21	59*
COc1ccc(S(=O)(=O)Cc2ccc(C(=O)NCc3ccc(F)cc3)o2)cc1	-14
Cc1cc(C)c(C)c(S(=O)(=O)NCc2cccnc2)c1C	12
O=C(Cc1ccccc1)Nc1c(C(=O)N2CCOCC2)cnn1-c1ccccc1	-11
Cc1cc(C)n(-c2ccc(C(=O)Nc3ccc4c(c3)OCCO4)cc2)n1	-75
CCCC(=O)Nc1nc2ccc(OC)cc2s1	-56
COc1cccc(C(=O)Nc2ccccc2N2CCCC2)c1	10
Cc1cccc(-n2ncc3c(N(C)Cc4ccccc4)ncnc32)c1	-56
O=C(CCNS(=O)(=O)c1cccc2nsnc12)N1CC(=O)N(CCc2ccccc2)C(=O)C1	3
CCCCn1c(SCC(=O)Nc2cc(NC(=O)c3ccco3)ccc2C)nc2ccccc2c1=O	12
Clc1ccc(-c2nnc(NC3=NCCCCC3)o2)cc1	65*
CC1=CC(=C2C(=O)c3ccccc3C2=O)C=C(C)O1	-57
CS(=O)(=O)N(CC(=O)O)c1cc(Cl)cc(Cl)c1	10
N#CNC1=NCN(Cc2ccccc2)CN1	8
COC(=O)CCC(=O)Nc1cccc(Br)c1	-11
Cc1c(C(=O)N2CCOCC2)sc2nc(-c3ccccc3)cn12	-58
Cc1nc2ccc(NC(=O)Cc3cccs3)cc2s1	-53
COc1ccc(CN2CCCCC2C)c(C)c1C (stereo not drawn)	28
CCC1CCCCN1C(=O)CSc1nc(N)c(NC(=O)c2ccc(OC)c(OC)c2)c(=O)[nH]1 (stereo not drawn)	20
O=C(Sc1nnc(-c2ccccc2)o1)N1c2ccccc2Sc2ccccc21	25
COc1ccc(CNC(=O)CS(=O)Cc2nc(-c3ccc(C)cc3)oc2C)cc1 (stereo not drawn)	0
COc1cccc(C(=O)c2sc(NC(C)C)nc2N)c1	57*
SMILES	RORA inh
Cc1cc(NC(=O)c2ccco2)ncc1NC(=O)Cc1ccccc1	-57
CC(OC(=O)c1ccco1)C(=O)NCc1cccs1 (stereo not drawn)	10
O=C(Nc1ccccc1N1CCN(C(=O)c2ccccc2)CC1)c1cc2ccccc2o1	-7
COc1cc(C2C3C(C)N(C)C(=O)N(C)C3N(C)C(=O)N2C)ccc1O (stereo not drawn)	13
c1ccc(CCCc2nc(-c3ccccn3)no2)cc1	-50
Cc1ccc2nc(NC3=NCN(CCN4CCOCC4)CN3)nc(C)c2c1	-8
CCOc1ccc(-c2cc(CCCC(=O)NCCc3ccc(OC)c(OC)c3OC)no2)cc1	57*
COc1ccc(C(NC(=O)C(C)(C)C)NC(=O)C(C)(C)C)cc1	25
CSC1=C(C#N)C(C)CC(=O)N1 (stereo not drawn)	0
Cc1cc(C(=O)CSc2nnc(-c3ccco3)o2)c(C)n1Cc1ccco1	2
COc1ccc(-n2c(=O)c3ccccc3n(CC(=O)NC3CCCC3)c2=O)c(OC)c1	12
O=C(COc1ccc(Cl)cc1)NCc1nnc(SCC(=O)NCCc2ccccc2)o1	10
Brc1ccc(-c2cn3cccnc3n2)cc1	-53
CN(C)c1ccc(NC(=O)c2ccc(COc3cccc(Cl)c3)o2)cc1	-73
CCCn1nnc(NC(=O)c2cc3ccccc3o2)n1	-49
Cc1cc(C)nc(SC2=CS(=O)(=O)c3ccccc32)n1	65*
O=S1(=O)C=C(Sc2nc3ccccc3s2)c2ccccc21	88*
Cc1ccc2c(c1)nnn2C1CCN(S(=O)(=O)c2ccc(C(=O)N3C(C)CCCC3C)cc2)CC1 (stereo not drawn)	63*
Cc1ccc2[nH]c3c(N4CCN(Cc5ccc6c(c5)OCO6)CC4)ncnc3c2c1	82*
CCCCC(=O)Nc1ccc(NC(=O)c2cc(OC)c(OC)c(OC)c2)cn1	14
CC1Cc2nc(SCC(=O)OCc3ccccc3)n(C)c(=O)c2S1 (stereo not drawn)	9
COC(=O)c1ccc2ccn(CC(=O)NC(C)C)c2c1	10
O=C(C1CCCN(S(=O)(=O)c2ccccc2)C1)N1CCCc2ccccc21 (stereo not drawn)	-18
COc1cc(C(C)=O)ccc1OCC(=O)c1cc(C)n(C2CC2)c1C	19
O=C(CN(Cc1ccc2c(c1)OCO2)C(=O)c1cnsn1)NC1CCCC1	6
SMILES	RORA inh
O=S(=O)(Cc1ccccc1)N1CCc2ccccc21	6
Cc1cc(C(F)F)n2nc(C(=O)Nc3ccccc3Br)nc2n1	-8
Clc1ccc(OCc2nnc(SCc3nc4ccccc4[nH]3)n2Cc2ccco2)cc1	-11
COc1ccc(-c2nnc(SCc3nnc(-c4ccccc4)o3)n2C)cc1OC	-53
O=C1COc2ccc(OCc3ccc(F)cc3)cc21	-78
Cc1ccc(-c2ccc(=O)n(CC(=O)Nc3cccc(C(=O)N4CCN(C)CC4)c3)n2)cc1	9
O=C(CSc1nnnn1-c1ccccc1)Nc1nsc(-c2ccc(Cl)cc2)n1	71*
Cn1c(=O)c2c(SCc3ccccn3)nc(-c3ccccc3)nc2n(C)c1=O	12
O=C(Cc1ccccc1)Nc1nc(-c2cccs2)cs1	-67
